Laboratory results as given in ChEMBL document CHEMBL3593226, “Discovery of small molecules with vasodilating characteristics and adjustable hydrolytic behavior” (Bioorg Med Chem, 2015).
pEC50: −log10 of the molar value. Active and inactive are the calls of the source.

Tests used:
Aorta [1] = test: Vasodilating activity in potassium chloride-mediated precontracted guinea pig aorta compound treated every 45 mins by chart recorder analysis; assay type: functional, tissue-based; conditions: Cavia porcellus, 0.75 h
Summary of the method: (§1)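 Guinea pig aortic or pulmonary artery rings held at 19.6 mN resting tension and precontracted with 90 mM KCl. Compound added cumulatively every 45 min after a control period, with relaxation recorded on a chart recorder. Solvent-only effect subtracted. Mean ± SEM of 3–5 experiments; paired Student's t-test.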

Right cardiac atrium = test: Chronotropic activity in electrically-stimulated guinea pig right atrium compound treated every 45 mins by chart recorder analysis; assay type: functional, tissue-based; conditions: Cavia porcellus, 0.75 h
Summary of the method: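 Isolated guinea pig right atria, resting tension 10.37 mN. After a 30 min control period, compound added cumulatively to the bath until steady state. Rate change recorded on a chart recorder; solvent-only effect subtracted. Stocks in distilled water or DMSO. Mean ± SEM of 4–5 experiments; paired Student's t-test.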

[2] = Inotropic activity in electrically-stimulated guinea pig papillary muscle compound treated every 45 mins by chart recorder analysis; assay type: functional, tissue-based; conditions: Cavia porcellus, 0.75 h
Summary of the method: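 Guinea pig papillary muscles driven electrically at 1 Hz, 3 ms pulses, amplitude 10% above threshold; resting tension 3.92 mN. After a 30 min control period, compound added cumulatively until steady state. Contraction force recorded on a chart recorder; solvent-only effect subtracted. Mean ± SEM of 4–5 experiments; paired t-test.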

[3] = Vasodilating activity in potassium chloride-mediated precontracted guinea pig pulmonary artery compound treated every 45 mins by chart recorder analysis; assay type: functional, tissue-based, Cavia porcellus; summary of the method: as §1
Ileum = test: Spasmolytic activity in potassium chloride-mediated precontracted guinea pig terminal ileum compound treated every 45 mins by chart recorder analysis; assay type: functional, tissue-based; conditions: Cavia porcellus, 0.75 h
Summary of the method: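 Guinea pig terminal ileum held at 4.9 mN resting tension and precontracted with 60 mM KCl. Compound added cumulatively every 45 min after a control period, with relaxation recorded on a chart recorder. Solvent-only effect subtracted. Stocks in distilled water or DMSO. Mean ± SEM of 3–5 experiments.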

[4] = Stability of the compound in D2O at 20 mg/ml at 20 degC measured over 24 hrs by 1H-NMR spectroscopic analysis; assay type: physicochemical
Summary of the method: (§2)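 Compound dissolved in D2O and kept at 20 °C. 1H NMR spectra taken at 1, 3, 5, 7 and 24 h, in triplicate. Compound-to-degradation-product ratio (%) used to follow hydrolysis. Half-life obtained from an equation fitted to the time-course data. Mean ± SEM of three independent experiments.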

Aorta [5] = test: Vasodilating activity in potassium chloride-mediated precontracted guinea pig aorta at EC50 compound treated every 45 mins by chart recorder analysis in presence of 30 uM KATP channel inhibitor glibenclamide; assay type: functional, Cavia porcellus
Aorta [6] = test: Vasodilating activity in potassium chloride-mediated precontracted guinea pig aorta at EC50 compound treated every 45 mins by chart recorder analysis in presence of 100 uM KATP channel inhibitor glibenclamide; assay type: functional, Cavia porcellus
[7] = Stability of the compound in D2O assessed as degradation product ratio at 20 mg/ml at 20 degC after 24 hrs by 1H-NMR spectroscopic analysis; assay type: ADME; summary of the method: as §2
[8] = Stability of the compound in D2O assessed as compound remaining at 20 mg/ml at 20 degC after 24 hrs by 1H-NMR spectroscopic analysis; assay type: physicochemical; conditions: read-out: Stability; summary of the method: as §2
[9] = Half life of the compound in D2O at 20 mg/ml at 20 degC by 1H-NMR spectroscopic analysis; assay type: physicochemical; summary of the method: as §2
Aorta [10] = test: Vasodilating activity in potassium chloride-mediated precontracted guinea pig aorta at EC50 compound treated every 45 mins by chart recorder analysis in presence of 100 uM eNOS inhibitor nitro-L-arginine; assay type: functional, tissue-based; conditions: Cavia porcellus
Aorta [11] = test: Vasodilating activity in potassium chloride-mediated precontracted guinea pig aorta at EC50 compound incubated in sealed tube filled with distilled water at room temperature for 24 hrs prior to testing by chart recorder analysis; assay type: functional, tissue-based; conditions: Cavia porcellus
Summary of the method: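 Compound dissolved in distilled water and kept sealed at room temperature for 24 h. The solution was then added at a single concentration to guinea pig aortic rings precontracted with 90 mM KCl. Change in contraction force recorded on a chart recorder for 5 min. Mean ± SEM of three experiments.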

Row | SMILES | pEC50 (Aorta [1]) | pEC50 (Right cardiac atrium) | pEC50 [2] | pEC50 [3] | pEC50 (Ileum) | Stability [4] | Activity (Aorta [5]) | Activity (Aorta [6]) | Ratio [7] | Activity (Aorta [5]; Cavia porcellus) | remaining at 24 h, 20 mg/ml [8] | half-life at 20 mg/ml [9] | Activity (Aorta [10]) | Activity (Aorta [11]) | Activity (Aorta [6]; Cavia porcellus)
1 | CCCOC(=S)OCCN(C)C | < 4.00 | < 4.00 | 4.24 | < 4.00 | < 4.00 |  |  |  |  |  |  |  |  |  | 
2 | CN(C)CCOC(=S)OCCN(C)C | < 4.00 | < 4.00 | < 4.00 | < 4.00 | < 4.00 |  |  |  |  |  |  |  |  |  | 
3 | CCOC(=S)N1CCN(C)CC1 | < 4.00 | < 4.00 | < 4.00 | < 4.00 | < 4.00 |  |  |  |  |  |  |  |  |  | 
4 | CSC(=S)n1ccnc1.Cl | 5.11 | < 4.00 | 4.11 | 5.16 | 5.24 | Stable | 50% | 50% |  |  |  |  |  |  | 
5 | CC(=O)OCCSC(=S)n1ccnc1 | 5.24 | < 4.00 | 4.11 | 4.62 | < 4.00 |  |  |  |  |  |  |  |  |  | 
6 | CC(C)OC(=S)n1ccnc1 | 4.34 | < 4.00 | < 4.00 | < 4.00 | 4.68 |  |  |  |  |  |  |  |  |  | 
7 | CCOC(=S)OCCCN(C)C | < 4.00 | < 4.00 | < 4.00 | < 4.00 | < 4.00 |  |  |  |  |  |  |  |  |  | 
8 | CSC(=S)n1ccnc1C | 5.20 | < 4.00 | < 4.00 | 4.96 | 5.02 |  |  |  |  |  |  |  |  |  | 
9 | CCOC(=S)OCCN(C)C | < 4.00 | < 4.00 | < 4.00 | < 4.00 | < 4.00 |  |  |  |  |  |  |  |  |  | 
10 | S=C(N1CCCCC1)n1ccnc1 | < 4.00 | < 4.00 | < 4.00 | < 4.00 | < 4.00 |  |  |  |  |  |  |  |  |  | 
11 | O=C(OC1CCCCC1)n1ccnc1 | < 4.00 | < 4.00 | < 4.00 | < 4.00 | < 4.00 |  |  |  |  |  |  |  |  |  | 
12 | CCOC(=O)CCSC(=S)n1ccnc1 | 4.80 | < 4.00 | < 4.00 | 4.70 | 4.49 |  |  |  |  |  |  |  |  |  | 
13 | C[N+](C)(C)CCOC(=S)OCC[N+](C)(C)C | < 4.00 | < 4.00 | < 4.00 | < 4.00 | < 4.00 |  |  |  |  |  |  |  |  |  | 
14 | COc1cc(CSC(=S)n2ccnc2)cc(OC)c1OC | 5.52 | < 4.00 | 4.57 | 5.10 | 4.82 |  |  |  |  |  |  |  |  |  | 
15 | CCCCCCOC(=S)OCCCN(C)C | < 4.00 | 4.46 | 5.23 | < 4.00 | 4.80 |  |  |  |  |  |  |  |  |  | 
16 | CCCOC(=S)OCCCN(C)C | < 4.00 | < 4.00 | 4.43 | < 4.00 | < 4.00 |  |  |  |  |  |  |  |  |  | 
17 | CSC(=S)n1c(C)nc2ccccc21 | 4.64 | < 4.00 | 4.25 | 4.60 | 4.59 |  |  |  |  |  |  |  |  |  | 
18 | S=C(SCc1ccccc1)n1ccnc1 | 4.70 | < 4.00 | 4.52 | 4.20 | 4.40 |  |  |  |  |  |  |  |  |  | 
19 | Cc1nccn1C(=S)SCc1ccccc1 | 5.47 | 4.80 | < 4.00 | 4.89 | 4.80 |  |  |  |  |  |  |  |  |  | 
20 | CCCCOC(=S)n1ccnc1 | 4.89 | < 4.00 | < 4.00 | 4.64 | 4.68 |  |  |  |  |  |  |  |  |  | 
21 | Cl.S=C(OC1CCCCC1)n1ccnc1 | 4.85 | < 4.00 | < 4.00 | 4.62 | < 4.00 |  |  |  | 0.09 | inactive | 8% | 12.3 h | inactive | inactive | inactive
22 | CCOC(=S)n1ccnc1.Cl | 4.28 | < 4.00 | < 4.00 | 4.72 | 5.32 |  |  |  | 0.35 |  | 26% | 6.5 h |  | inactive | 
23 | CCCOC(=S)n1ccnc1 | 4.52 | < 4.00 | < 4.00 | 4.00 | 4.68 |  |  |  |  |  |  |  |  |  | 
24 | CC(C)OC(=O)n1ccnc1 | < 4.00 | < 4.00 | < 4.00 | < 4.00 | < 4.00 |  |  |  |  |  |  |  |  |  | 
25 | CCCOC(=S)N1CCN(C)CC1 | < 4.00 | < 4.00 | < 4.00 | < 4.00 | < 4.00 |  |  |  |  |  |  |  |  |  | 
26 | CC(C)CN(CC(C)C)C(=S)n1ccnc1 | 4.85 | 4.32 | 5.19 | 4.59 | 4.77 |  |  |  |  |  |  |  |  |  | 
27 | CCCCOC(=S)OCCCN(C)C | < 4.00 | < 4.00 | 5.37 | < 4.00 | 4.77 |  |  |  |  |  |  |  |  |  | 
28 | S=C(OC1CCCC1)n1ccnc1 | 4.44 | < 4.00 | < 4.00 | < 4.00 | 4.80 |  |  |  |  |  |  |  |  |  | 
29 | COc1ccc(CSC(=S)n2ccnc2)cc1 | 4.89 | < 4.00 | < 4.00 | 4.62 | < 4.00 |  |  |  |  |  |  |  |  |  | 
